Article PMC4531836 (Molecular imaging and biology : MIB : the official …, 2015)
Several values for one entry are separate records, joined by “and”; a condition that tells them apart may be missing. Equal values may be shown once. Entries after “also recorded” stand apart in the source; their conditions may differ.

Experiments:
Format in all cases: in vivo, human
[1] = Safety / adverse events in patients with prostate cancer; conditions: nine patients
Outline: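 Nine patients received about 320.6 MBq IV after 4–6 h fasting. Vital signs and ECG were recorded before dosing, with pulse oximetry during scanning. Within 2 weeks before and after, they had history, examination, CBC with differential, metabolic panel (BUN, creatinine, alkaline phosphatase, bilirubin, transaminases) and ECG. Follow-up visit or contact came within 30 days. Events were graded by NCI CTCAE.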

[2] = Blood and plasma activity, plasma metabolites, urinary excretion
Outline: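 Prostate cancer patients received about 320.6 MBq by slow IV push. Venous blood was drawn from the contralateral arm after PET2, PET4 and PET5, and 0.5 ml aliquots of blood and plasma were well-counted. Urine voided after PET4 and PET5 (about 110 and 160 min) was counted. For metabolites, plasma was acetonitrile-precipitated, spiked with unlabelled reference, and run on C18 radio-HPLC in 10% acetonitrile/90% triethylammonium phosphate pH 3.2 at 2 ml/min.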

prostate cancer = assay: PET/CT tumor uptake
Outline: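 Sequential PET/CT ran from injection (PET1–PET4), with PET5 at 120 min. Tumour sites were foci at PET5 with uptake above surrounding soft tissue or blood pool. SUVmax was normalised to lean body mass for up to five hottest lesions per patient, using automatic VOIs at 50% activity threshold. Tumour-to-reference ratio was lesion SUVmax over SUVmean of liver, blood pool or muscle.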

[3] = PET biodistribution in patients; conditions: visual
Outline: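 Patients fasted 4–6 h, then received about 320.6 MBq IV (specific activity 107.2 MBq/nmol). Mid-thigh-to-vertex 3D PET/CT with CT attenuation correction followed. Four sequential scans began at injection, at 1, 2, 4 and 4 min per bed. A fifth scan (4 min/bed) ran at 120 min. Two non-blinded nuclear-medicine readers reviewed images visually.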

Radiation dosimetry = assay: Radiation dosimetry
Outline: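 Four patients were analysed. Organ VOIs were drawn on longitudinal PET scans. Time-activity data were integrated by fitted single- or double-exponential functions, or numerically with single-exponential extrapolation. Residence times were scaled from CT-derived patient organ masses to reference masses. Absorbed doses used the MIRD S-value schema in OLINDA/EXM. The bladder model assumed 1.5 h voiding, and lens dose was taken as the photon dose to brain.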

O=C(O)CCC(NC(=O)NC(CCCCNC(=O)c1ccc([18F])nc1)C(=O)O)C(=O)O (stereo not drawn) [[^18F]DCFPyL, 2-(3-(1-carboxy-5-[(6-[^18F]fluoro-pyridine-3-carbonyl)-amino]-pentyl)-ureido)-pentanedioic acid]
Radiotracer-related adverse events with monitored heart rate or blood pressure [1]: no radiotracer-related adverse events | Adverse events ([1]; IV bolus average 320.6 MBq): No major radiotracer-specific adverse events; also recorded: safe to administer | Red cell binding ([2]; 86 and 137 min post-injection): non-detectable | Red cell binding ([2]; 20 min post-injection): negligible | Average urinary excretion of the radiotracer ([2]; by 2 h post-injection): 11% | Urinary excretion of the radiotracer, range ([2]; by 2 h post-injection): 6–15% | Average urinary excretion of the radiotracer ([2]; by 3 h post-injection): 16% | Urinary excretion of the radiotracer, range ([2]; by 3 h post-injection): 8–21% | Radiotracer metabolites in plasma (radio-HPLC) ([2]; three patients, up to 173 min post-injection): all plasma activities were in the form of unmetabolized radioligand; also recorded: no metabolism | SUVmax, individual lesions (prostate cancer; PET4 and PET5, approximately 1 and 2 h post-radiotracer injection): greater than 100 | SUVmax, highest uptake at a site of primary disease (prostate cancer; PET5 (120 min post-injection)): 71.6 | SUVmax, most avid bone lesions (prostate cancer; PET5 (120 min post-injection)): 102.0 | SUVmax, most avid lymph node lesion (prostate cancer; PET5 (120 min post-injection)): 100.3 | SUVmax in putative sites of prostate cancer (highest, some lesions) (prostate cancer; SUVmax normalized to lean body mass): > 100 | Radiotracer uptake in the brain [3]: No radiotracer uptake | Absorbed dose (Radiation dosimetry; Adrenals): 3.11E-02 mGy/MBq | Res. time (Radiation dosimetry; Adrenals): 3.16E-04 (Bq-h)/Bq | Res. time (Radiation dosimetry; Bone marrow (spine)): 5.52E-02 (Bq-h)/Bq | Absorbed dose (Radiation dosimetry; Brain): 2.19E-03 mGy/MBq | Res. time (Radiation dosimetry; Brain): 4.74E-03 (Bq-h)/Bq | Absorbed dose (Radiation dosimetry; Breasts): 4.57E-03 mGy/MBq | Res. time (Radiation dosimetry; Gallbladder): 1.18E-03 (Bq-h)/Bq | Absorbed dose (Radiation dosimetry; Gallbladder wall): 1.44E-02 mGy/MBq | Res. time (Radiation dosimetry; Heart): 1.98E-02 (Bq-h)/Bq | Absorbed dose (Radiation dosimetry; Heart wall): 1.29E-02 mGy/MBq | Res. time (Radiation dosimetry; Heart wall): 6.24E-03 (Bq-h)/Bq | Absorbed dose (Radiation dosimetry; Kidneys): 0.0945 mGy/MBq and 9.45E-02 mGy/MBq | Res. time (Radiation dosimetry; Kidneys): 2.17E-01 (Bq-h)/Bq | Res. time (Radiation dosimetry; LLI): 4.06E-03 (Bq-h)/Bq | Absorbed dose (Radiation dosimetry; LLI wall): 1.05E-02 mGy/MBq | Absorbed dose (Radiation dosimetry; Lacrimal glands): 3.50E-02 mGy/MBq | Res. time (Radiation dosimetry; Lacrimal glands): 3.86E-04 (Bq-h)/Bq | Absorbed dose (Radiation dosimetry; Lens): 1.25E-03 mGy/MBq | Res. time (Radiation dosimetry; Lens): 4.32E-06 (Bq-h)/Bq | Absorbed dose (Radiation dosimetry; Liver): 0.0380 mGy/MBq and 3.80E-02 mGy/MBq | Res. time (Radiation dosimetry; Liver): 2.60E-01 (Bq-h)/Bq | Absorbed dose (Radiation dosimetry; Lungs): 1.08E-02 mGy/MBq | Res. time (Radiation dosimetry; Lungs): 3.70E-02 (Bq-h)/Bq | Absorbed dose (Radiation dosimetry; Muscle): 6.32E-03 mGy/MBq | Res. time (Radiation dosimetry; Muscle): 3.07E-01 (Bq-h)/Bq | Absorbed dose (Radiation dosimetry; Osteogenic cells): 9.58E-03 mGy/MBq | Absorbed dose (Radiation dosimetry; Ovaries (hypothetical, all-male cohort)): 8.89E-03 mGy/MBq | Absorbed dose (Radiation dosimetry; Pancreas): 2.44E-02 mGy/MBq | Res. time (Radiation dosimetry; Pancreas): 3.05E-03 (Bq-h)/Bq | Absorbed dose (Radiation dosimetry; Parotid glands): 2.68E-02 mGy/MBq | Res. time (Radiation dosimetry; Parotid glands): 1.19E-02 (Bq-h)/Bq | Absorbed dose (Radiation dosimetry; Red marrow): 0.01 mGy/MBq and 1.04E-02 mGy/MBq | Res. time (Radiation dosimetry; Remainder of body): 7.11E-01 (Bq-h)/Bq | Absorbed dose (Radiation dosimetry; Skin): 4.05E-03 mGy/MBq | Absorbed dose (Radiation dosimetry; Small intestine): 9.13E-03 mGy/MBq | Absorbed dose (Radiation dosimetry; Spleen): 1.85E-02 mGy/MBq | Res. time (Radiation dosimetry; Spleen): 2.07E-02 (Bq-h)/Bq | Res. time (Radiation dosimetry; Stomach): 1.07E-02 (Bq-h)/Bq | Absorbed dose (Radiation dosimetry; Stomach wall): 1.16E-02 mGy/MBq | Absorbed dose (Radiation dosimetry; Submandibular glands): 0.0387 mGy/MBq and 3.87E-02 mGy/MBq | Res. time (Radiation dosimetry; Submandibular glands): 6.95E-03 (Bq-h)/Bq | Absorbed dose (Radiation dosimetry; Testes): 1.01E-02 mGy/MBq | Res. time (Radiation dosimetry; Testes): 1.76E-03 (Bq-h)/Bq | Absorbed dose (Radiation dosimetry; Thymus): 5.56E-03 mGy/MBq | Absorbed dose (Radiation dosimetry; Thyroid): 8.56E-03 mGy/MBq | Res. time (Radiation dosimetry; Thyroid): 2.34E-04 (Bq-h)/Bq | Res. time (Radiation dosimetry; Total body): 1.96E+00 (Bq-h)/Bq | Res. time (Radiation dosimetry; ULI): 2.20E-02 (Bq-h)/Bq | Absorbed dose (Radiation dosimetry; ULI wall): 1.67E-02 mGy/MBq | Res. time (Radiation dosimetry; Urinary bladder contents): 2.60E-01 (Bq-h)/Bq | Absorbed dose (Radiation dosimetry; Urinary bladder wall, voiding interval 1.5 h): 0.0864 mGy/MBq and 8.64E-02 mGy/MBq | Absorbed dose (Radiation dosimetry; Uterus (hypothetical, all-male cohort)): 1.15E-02 mGy/MBq | Effective dose (Radiation dosimetry; four patients, OLINDA/EXM): 0.0165 mSv/MBq | Radiation dose in the whole body and radiosensitive organs (Radiation dosimetry; whole body, red marrow, gonads, breasts): ≤ 0.01 mGy/MBq
